These results are taken from ChEMBL document CHEMBL2311539, “3,6-Diamino-4-(2-halophenyl)-2-benzoylthieno[2,3-b]pyridine-5-carbonitriles are selective inhibitors of Plasmodium falciparum glycogen synthase kinase-3” (J Med Chem, 2013).

The nature of test [1]: Inhibition of Toxoplasma gondii recombinant His6-tagged GSK-3 expressed in Escherichia coli using GS-1 peptide as substrate after 30 mins by scintillation counting analysis in presence of gamma-33P-ATP. Format: cell-free. The gist of the method:
(§1)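 His6-tagged recombinant GSK-3 expressed in E. coli (TOP10/pBAD-Thio-TOPO for P. falciparum and T. gondii, arabinose-induced; BL21(DE3)-pRARE2/pET15 for C. parvum, IPTG at 15 °C), Ni-NTA purified. Assayed with 40 μM GS-1 phosphopeptide, 15 μM γ-33P-ATP in pH 7.5 Tris buffer with MgCl2, EGTA, DTT, heparin, BSA; 30 min, 30 °C; P81 paper, phosphoric acid washes, scintillation counting. DMSO controls; dose-response IC50, triplicate points.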

Test [2] in a line: Inhibition of Plasmodium knowlesi recombinant His6-tagged GSK-3 expressed in Escherichia coli using GS-1 peptide as substrate after 30 mins by scintillation counting analysis in presence of gamma-33P-ATP. The gist of the method: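 P. knowlesi GSK3 gene in pBAD-Thio-TOPO, expressed in E. coli TOP10 (ampicillin, 37 °C, 0.02% arabinose for 4 h), Ni-NTA purified. Radiometric assay: 40 μM GS-1 peptide in buffer A pH 7.5 (MgCl2, EGTA, DTT, heparin, BSA) with 15 μM γ-33P-ATP, 30 min at 30 °C. P81 filter binding, scintillation counting. IC50 from triplicate dose-response curves.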

The nature of test [3]: Inhibition of Plasmodium falciparum recombinant His6-tagged GSK-3 expressed in Escherichia coli using GS-1 peptide as substrate after 30 mins by scintillation counting analysis in presence of gamma-33P-ATP. Put shortly:
as §1

The nature of test [4]: Inhibition of Plasmodium falciparum recombinant GSK-3 by radiometric protein kinase assay. Put shortly:
as §1

The test system of test [5] is Plasmodium falciparum. As to the kind of experiment: Antiplasmodial activity against Plasmodium falciparum after 72 hrs by luciferase reporter gene assay. In kind it is functional, organism-based. Conditions: 48 h, in the assay text read “48 hrs” for “72 hrs”. The gist of the method:
(§2)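 NF54:LUC P. falciparum erythrocytic stages (luciferase under hrp2 promoter) at 3% parasitemia, 25% hematocrit; compounds in RPMI-1640 with 1% DMSO, triplicate wells; untreated, DMSO-only and non-luciferase NF54 blank wells. […] Bright-Glo lysis, luminescence read.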
A general note: A reporter such as luciferase makes a cellular process visible.

In test [6] the test system is Plasmodium falciparum. As to the kind of experiment: Antiplasmodial activity against Plasmodium falciparum at 15 uM after 72 hrs by luciferase reporter gene assay. In kind it is functional. The gist of the method:
as §2

In test [7] the target is Serine/threonine-protein kinase PAK 4 (Homo sapiens) (UniProt O96013). The test is described as follows: Inhibition of PAK4 (unknown origin) at 10 uM. Put shortly: (§3)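 Dundee human kinase selectivity panel (77 kinases); test compound at 1 and 10 μM, percentage kinase inhibition recorded.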
For test [8], the target named is Mitogen-activated protein kinase 14 (Homo sapiens) (UniProt Q16539). The test is described as follows: Inhibition of P38alpha MAPK (unknown origin) at 10 uM. The gist of the method: as §3
Test [9] has as its target Dual specificity mitogen-activated protein kinase kinase 1 (Homo sapiens) (UniProt Q02750). As to the kind of experiment: Inhibition of MKK1 (unknown origin) at 10 uM. The gist of the method:
as §3

Test [10] concerns the target MAP kinase-activated protein kinase 2 (Homo sapiens) (UniProt P49137). As to the kind of experiment: Inhibition of MAPKAP-K2 (unknown origin) at 10 uM. The gist of the method:
as §3

Test [11] deals with Insulin receptor (Homo sapiens) (UniProt P06213). As to the kind of experiment: Inhibition of IR-HIS (unknown origin) at 10 uM. The gist of the method:
as §3

Test [12] deals with T1, Mitogen-activated protein kinase 15 (Homo sapiens) (UniProt Q8TD08).
T1 sequence (whole entry): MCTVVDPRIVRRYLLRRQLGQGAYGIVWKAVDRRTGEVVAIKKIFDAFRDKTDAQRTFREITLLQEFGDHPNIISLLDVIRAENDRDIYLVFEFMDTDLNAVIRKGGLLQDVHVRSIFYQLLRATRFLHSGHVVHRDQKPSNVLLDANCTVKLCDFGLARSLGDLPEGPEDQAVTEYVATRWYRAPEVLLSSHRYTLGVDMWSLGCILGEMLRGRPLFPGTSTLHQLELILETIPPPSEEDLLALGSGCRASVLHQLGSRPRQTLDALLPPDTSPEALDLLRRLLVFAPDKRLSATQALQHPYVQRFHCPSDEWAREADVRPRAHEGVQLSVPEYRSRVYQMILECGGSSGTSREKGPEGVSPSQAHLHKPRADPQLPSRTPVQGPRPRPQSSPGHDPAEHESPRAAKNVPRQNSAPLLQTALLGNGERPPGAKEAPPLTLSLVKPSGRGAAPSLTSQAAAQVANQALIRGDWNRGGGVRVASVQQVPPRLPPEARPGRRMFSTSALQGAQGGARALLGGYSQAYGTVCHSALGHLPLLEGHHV
The test is described as follows: Inhibition of ERK8 (unknown origin) at 10 uM. The gist of the method: as §3

Test [13] deals with Calcium/calmodulin-dependent protein kinase type 1 (Homo sapiens) (UniProt Q14012). The test is described as follows: Inhibition of CAMK1 (unknown origin) at 10 uM. Put shortly:
as §3

In test [14] the target is Tyrosine-protein kinase BTK (Homo sapiens) (UniProt Q06187). The test is described as follows: Inhibition of BTK (unknown origin) at 10 uM. The gist of the method: as §3
Test [15] concerns the target T2, Serine/threonine-protein kinase BRSK2 (Homo sapiens) (UniProt Q8IWQ3).
T2 sequence (whole entry): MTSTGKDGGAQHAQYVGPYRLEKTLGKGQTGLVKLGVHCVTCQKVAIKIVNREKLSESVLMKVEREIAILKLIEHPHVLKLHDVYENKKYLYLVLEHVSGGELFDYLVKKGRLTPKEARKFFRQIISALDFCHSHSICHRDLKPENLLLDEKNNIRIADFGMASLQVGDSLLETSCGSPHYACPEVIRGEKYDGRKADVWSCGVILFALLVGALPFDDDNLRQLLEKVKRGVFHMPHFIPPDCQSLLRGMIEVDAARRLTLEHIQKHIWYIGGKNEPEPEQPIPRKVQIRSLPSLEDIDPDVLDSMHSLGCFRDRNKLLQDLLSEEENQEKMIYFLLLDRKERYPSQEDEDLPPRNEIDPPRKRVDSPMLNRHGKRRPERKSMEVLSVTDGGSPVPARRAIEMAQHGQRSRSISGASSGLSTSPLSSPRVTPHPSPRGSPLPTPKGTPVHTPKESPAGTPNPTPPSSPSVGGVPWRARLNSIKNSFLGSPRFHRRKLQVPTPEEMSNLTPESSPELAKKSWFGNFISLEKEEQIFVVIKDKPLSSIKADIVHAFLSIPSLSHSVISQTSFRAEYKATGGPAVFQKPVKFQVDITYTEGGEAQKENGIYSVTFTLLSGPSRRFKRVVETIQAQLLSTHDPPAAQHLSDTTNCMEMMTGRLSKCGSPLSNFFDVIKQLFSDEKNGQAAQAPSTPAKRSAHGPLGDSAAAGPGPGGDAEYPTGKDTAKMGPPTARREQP
As to the kind of experiment: Inhibition of BRSK2 (unknown origin) at 10 uM. The gist of the method:
as §3

The target in test [16] is Glycogen synthase kinase-3 (Sus scrofa, UniProt B2LUN4+I6LNT8). As to the kind of experiment: Inhibition of pig GSK-3alpha/beta. The gist of the method: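 Native affinity-purified porcine GSK-3 in the radiometric assay: 40 μM GS-1 peptide, 15 μM γ-33P-ATP, pH 7.5 Tris/MgCl2/EGTA/DTT/heparin/BSA buffer, 30 min at 30 °C, P81 filter binding and scintillation counting. IC50 from dose-response curves with triplicate points; top concentration 10 or 100 μM.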

Test [17] in a line: Inhibition of Trypanosoma brucei GSK-3.

Where only a bound is given, the exact number is not on record here.

Sequence of Tyrosine-protein kinase BTK (Homo sapiens) (Q06187 whole entry): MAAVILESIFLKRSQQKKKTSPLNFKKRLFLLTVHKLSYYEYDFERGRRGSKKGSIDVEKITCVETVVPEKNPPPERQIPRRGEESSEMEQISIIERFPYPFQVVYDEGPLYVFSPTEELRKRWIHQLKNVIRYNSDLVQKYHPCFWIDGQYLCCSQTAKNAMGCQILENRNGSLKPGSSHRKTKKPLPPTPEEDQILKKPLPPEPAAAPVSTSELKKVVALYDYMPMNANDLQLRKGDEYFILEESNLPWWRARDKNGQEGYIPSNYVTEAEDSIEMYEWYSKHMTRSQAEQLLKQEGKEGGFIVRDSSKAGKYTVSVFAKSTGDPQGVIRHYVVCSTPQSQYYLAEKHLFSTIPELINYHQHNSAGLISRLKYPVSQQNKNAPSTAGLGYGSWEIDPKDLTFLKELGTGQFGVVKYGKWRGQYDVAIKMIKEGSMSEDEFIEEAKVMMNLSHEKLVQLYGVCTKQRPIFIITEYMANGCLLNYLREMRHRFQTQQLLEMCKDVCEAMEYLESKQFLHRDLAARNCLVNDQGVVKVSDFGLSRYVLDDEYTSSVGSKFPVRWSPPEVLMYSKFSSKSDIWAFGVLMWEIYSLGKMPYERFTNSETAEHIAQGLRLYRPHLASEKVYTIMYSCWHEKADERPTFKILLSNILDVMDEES
Sequence of Serine/threonine-protein kinase PAK 4 (Homo sapiens) (O96013 whole entry, looked up): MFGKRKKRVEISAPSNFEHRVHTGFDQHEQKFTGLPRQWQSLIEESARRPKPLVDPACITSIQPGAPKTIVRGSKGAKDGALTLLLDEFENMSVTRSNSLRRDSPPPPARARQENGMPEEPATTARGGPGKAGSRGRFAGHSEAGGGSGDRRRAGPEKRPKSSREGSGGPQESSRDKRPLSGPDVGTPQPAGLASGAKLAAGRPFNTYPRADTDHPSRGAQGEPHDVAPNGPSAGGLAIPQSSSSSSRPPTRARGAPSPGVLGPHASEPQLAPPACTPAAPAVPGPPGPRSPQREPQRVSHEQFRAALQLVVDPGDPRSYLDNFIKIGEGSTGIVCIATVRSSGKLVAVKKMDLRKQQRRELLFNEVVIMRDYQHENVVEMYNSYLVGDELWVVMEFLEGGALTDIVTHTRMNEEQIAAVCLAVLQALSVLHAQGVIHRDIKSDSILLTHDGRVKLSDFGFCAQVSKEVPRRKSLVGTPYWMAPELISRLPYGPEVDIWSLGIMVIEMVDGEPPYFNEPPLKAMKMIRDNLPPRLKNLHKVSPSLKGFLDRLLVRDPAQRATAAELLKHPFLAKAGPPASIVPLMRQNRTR
Sequence of Calcium/calmodulin-dependent protein kinase type 1 (Homo sapiens) (Q14012 whole entry, looked up): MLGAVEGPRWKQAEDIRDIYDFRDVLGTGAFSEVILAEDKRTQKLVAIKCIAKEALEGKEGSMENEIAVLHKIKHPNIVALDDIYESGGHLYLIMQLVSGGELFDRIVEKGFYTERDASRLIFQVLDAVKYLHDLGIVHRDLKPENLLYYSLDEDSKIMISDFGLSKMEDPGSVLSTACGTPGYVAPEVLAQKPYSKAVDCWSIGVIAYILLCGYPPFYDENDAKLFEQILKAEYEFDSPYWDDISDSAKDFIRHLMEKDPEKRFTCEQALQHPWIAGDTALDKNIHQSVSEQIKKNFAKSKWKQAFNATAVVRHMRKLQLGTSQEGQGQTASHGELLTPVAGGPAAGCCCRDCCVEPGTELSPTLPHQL
Sequence of Mitogen-activated protein kinase 14 (Homo sapiens) (Q16539 whole entry): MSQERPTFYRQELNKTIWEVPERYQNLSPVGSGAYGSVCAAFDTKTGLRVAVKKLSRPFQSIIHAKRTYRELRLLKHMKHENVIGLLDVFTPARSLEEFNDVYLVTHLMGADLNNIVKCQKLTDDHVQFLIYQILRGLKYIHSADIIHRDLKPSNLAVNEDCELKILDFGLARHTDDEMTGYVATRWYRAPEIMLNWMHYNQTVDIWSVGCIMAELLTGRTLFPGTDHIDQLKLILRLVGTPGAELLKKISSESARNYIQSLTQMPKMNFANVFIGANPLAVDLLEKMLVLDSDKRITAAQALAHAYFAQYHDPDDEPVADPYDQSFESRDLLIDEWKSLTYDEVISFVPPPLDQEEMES
Sequence of Insulin receptor (Homo sapiens) (P06213 28-758 limits assumed): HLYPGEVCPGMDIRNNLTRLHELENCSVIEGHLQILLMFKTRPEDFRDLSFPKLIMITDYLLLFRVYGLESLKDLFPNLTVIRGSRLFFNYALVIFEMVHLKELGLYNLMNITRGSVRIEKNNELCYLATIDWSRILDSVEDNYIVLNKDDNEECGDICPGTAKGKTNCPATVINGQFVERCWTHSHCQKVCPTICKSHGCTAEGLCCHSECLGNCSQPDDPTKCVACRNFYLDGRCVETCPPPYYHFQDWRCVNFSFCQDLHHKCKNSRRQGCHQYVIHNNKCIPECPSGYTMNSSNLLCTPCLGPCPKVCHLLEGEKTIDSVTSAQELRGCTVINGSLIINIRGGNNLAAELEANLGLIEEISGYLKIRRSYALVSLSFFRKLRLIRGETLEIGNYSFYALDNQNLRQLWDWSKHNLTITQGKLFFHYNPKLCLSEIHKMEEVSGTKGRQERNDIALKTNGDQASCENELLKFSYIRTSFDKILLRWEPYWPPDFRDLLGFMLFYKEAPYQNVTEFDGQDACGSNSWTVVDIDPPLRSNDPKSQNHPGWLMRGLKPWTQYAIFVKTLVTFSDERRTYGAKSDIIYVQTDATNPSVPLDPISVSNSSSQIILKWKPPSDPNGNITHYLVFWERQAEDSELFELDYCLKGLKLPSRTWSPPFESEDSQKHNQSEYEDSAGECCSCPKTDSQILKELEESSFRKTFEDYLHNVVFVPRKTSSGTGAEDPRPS
Sequence of Insulin receptor (Homo sapiens) (P06213 763-1382 limits assumed): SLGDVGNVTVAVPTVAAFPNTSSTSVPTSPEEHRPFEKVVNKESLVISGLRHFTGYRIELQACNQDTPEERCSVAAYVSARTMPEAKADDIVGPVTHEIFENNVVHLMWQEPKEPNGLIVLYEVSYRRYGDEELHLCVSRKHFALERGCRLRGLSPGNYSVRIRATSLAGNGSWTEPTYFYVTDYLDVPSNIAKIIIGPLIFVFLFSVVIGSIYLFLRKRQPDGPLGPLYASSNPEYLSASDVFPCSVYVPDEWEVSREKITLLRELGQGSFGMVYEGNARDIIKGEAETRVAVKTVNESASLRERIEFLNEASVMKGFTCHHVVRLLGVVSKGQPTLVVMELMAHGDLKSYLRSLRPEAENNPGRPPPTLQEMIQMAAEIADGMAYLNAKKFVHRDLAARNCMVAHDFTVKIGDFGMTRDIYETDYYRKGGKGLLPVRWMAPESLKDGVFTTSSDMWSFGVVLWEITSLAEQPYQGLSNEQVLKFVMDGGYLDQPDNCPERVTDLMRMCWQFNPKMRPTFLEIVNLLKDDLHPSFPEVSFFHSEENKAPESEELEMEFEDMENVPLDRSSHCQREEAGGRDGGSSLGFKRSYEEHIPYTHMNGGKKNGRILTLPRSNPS
Sequence of MAP kinase-activated protein kinase 2 (Homo sapiens) (P49137 whole entry, looked up): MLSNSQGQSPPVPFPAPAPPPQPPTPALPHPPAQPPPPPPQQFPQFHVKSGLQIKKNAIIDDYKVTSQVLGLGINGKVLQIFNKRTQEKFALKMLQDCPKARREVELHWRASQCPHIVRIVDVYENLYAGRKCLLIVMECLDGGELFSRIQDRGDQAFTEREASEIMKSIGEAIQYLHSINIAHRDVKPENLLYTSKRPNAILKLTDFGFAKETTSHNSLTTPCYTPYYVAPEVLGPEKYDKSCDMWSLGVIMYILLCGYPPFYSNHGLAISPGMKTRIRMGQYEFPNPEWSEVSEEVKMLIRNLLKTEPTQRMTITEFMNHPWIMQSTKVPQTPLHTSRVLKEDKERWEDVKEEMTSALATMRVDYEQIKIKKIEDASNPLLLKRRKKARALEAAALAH
Sequence of Dual specificity mitogen-activated protein kinase kinase 1 (Homo sapiens) (Q02750 whole entry): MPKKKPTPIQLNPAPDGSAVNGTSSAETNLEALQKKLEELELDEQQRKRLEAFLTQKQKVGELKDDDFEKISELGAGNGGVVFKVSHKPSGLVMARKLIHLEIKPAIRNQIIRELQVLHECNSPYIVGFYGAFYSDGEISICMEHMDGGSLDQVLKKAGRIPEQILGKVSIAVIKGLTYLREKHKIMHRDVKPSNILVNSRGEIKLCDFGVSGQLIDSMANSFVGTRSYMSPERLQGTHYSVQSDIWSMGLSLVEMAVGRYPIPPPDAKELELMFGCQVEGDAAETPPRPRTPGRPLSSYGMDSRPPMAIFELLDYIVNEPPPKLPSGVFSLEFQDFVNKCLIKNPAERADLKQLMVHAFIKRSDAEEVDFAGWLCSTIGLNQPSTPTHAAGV

Usually IC50 stands for the concentration that inhibits the measured activity by half. Broadly, the EC50 is the concentration at which the effect is half-maximal. Higher therefore signals a need for much substance. In general, inhibition refers to the change of the read-out against control, counted positive when it falls. As for `N#Cc1c(N)nc2sc(C(=O)c3cccc(Cl)c3)c(N)c2c1-c1ccccc1Cl`, the IC50 in [1] was > 100000 nM; in test [2], 2450 nM; in [3] it was 480 nM; in test [4], 480 nM; in [16], > 10000 nM; in test [17] it was > 100000 nM. Also, the EC50 in the test with Plasmodium falciparum [5] came to 5500 nM. In the test on Plasmodium falciparum [6], this compound returned an inhibition at 15 µM of 100%. For the same compound, the inhibition in [7], in test [8], in test [9], in test [10], in test [11] and in test [12] was > 50% throughout. The inhibition in test [13], in test [14] and in test [15] was > 50% each time.
